Test results published in ChEMBL document CHEMBL1130423, “Design, synthesis, and biological evaluation of new growth inhibitors of Trypanosoma cruzi (epimastigotes)” (J Med Chem, 1997).

What follows are compounds tested on Trypanosoma cruzi (assay: Inhibitory concentration against Trypanosoma cruzi (epimastigotes)).
Type: functional, organism-based
Procedure, shortened: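 T. cruzi epimastigotes (Y strain) grown at 28 °C in brain-heart infusion (37 g/L) medium with hemin chlorohydrate (20 mg/L) and 10% newborn calf serum. Initial inoculum 2-3 × 10^6 cells/mL, counted in a Neubauer chamber. Each drug tested at four concentrations with a drug-free control per group. Growth read as absorbance at 600 nm against medium blank. Percent inhibition taken from the start-to-end absorbance change relative to control.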

Row | SMILES | IC50 [µM]
1 | OC(c1ccccc1)c1ccc(OCCOC2CCCCO2)cc1 (stereo not given) | > 500
2 | COc1ccc(OCCO)cc1 | > 500
3 | COc1ccc(OCCCOC2CCCCO2)cc1 (stereo not given) | > 300
4 | OCC(O)COc1ccc(Oc2ccccc2)cc1 (stereo not given) | 270
5 | O=C(c1ccccc1)c1ccc(OCCO)cc1 | > 400
6 | O=C(c1ccccc1)c1ccc(OCCOC2CCCCO2)cc1 (stereo not given) | 268
7 | CCNC(=O)OC(C)COc1ccc(OC)cc1 (stereo not given) | > 350
8 | CCNC(=O)OCCOc1ccc(C(=O)c2ccccc2)cc1 | > 300
9 | C=COC(=O)OC/C=C(\C)CC/C=C(\C)CCC=C(C)C | > 500
10 | COc1ccc(OCC(C)O)cc1 (stereo not given) | > 500
11 | C=COC(=O)OC(C)COc1ccc(Oc2ccccc2)cc1 (stereo not given) | > 240
12 | CCNC(=O)OCCOc1ccc(OC)cc1 | > 300
13 | CCNC(=O)OCCCOc1ccc(OC)cc1 | > 350

Further compounds by falling IC50, results first:

Row | IC50 [µM] | SMILES
14 | 260 | C=COC(=O)OCCCOc1ccc(Oc2ccccc2)cc1
15 | 233 | CCNC(=O)OCC(O)COc1ccc(Oc2ccccc2)cc1 (stereo not given)
16 | 218 | COc1ccc(OCCOC2CCCCO2)cc1 (stereo not given)
17 | 210 | CCSC(=O)OC/C=C(\C)CC/C=C(\C)CCC1OC1(C)C (stereo not given)
18 | 209 | C=CCOc1ccc(OC)cc1 [1-allyloxy-4-methoxybenzene]
19 | 176 | CCNC(=O)OC/C=C(\C)CCC=C(C)C
20 | 147 | CCNC(=O)OC/C=C(\C)CC/C=C(\C)CCC=C(C)C
21 | 142 | OC(COc1ccc(Oc2ccccc2)cc1)COC1CCCCO1 (stereo not given)
22 | 138 | c1ccc(Oc2ccc(OCCOC3CCCCO3)cc2)cc1 (stereo not given)
23 | 129 | C=CCOc1ccc(C(=O)c2ccccc2)cc1
24 | 78 | CC(C)=CCC/C(C)=C/CC/C(C)=C/COC1CCCCO1 (stereo not given)
25 | 68 | CC(C)=CCC/C(C)=C/COC1CCCCO1 (stereo not given)
